Data reported in ChEMBL document CHEMBL4339182, “Pyridine and nitro-phenyl linked 1,3,4-thiadiazoles as MDR-TB inhibitors” (Eur J Med Chem, 2019).
In brackets after ≈: the same amount, converted by molar mass.

Assays:
[1] = test system: Mycobacterium tuberculosis; test: Antimycobacterial activity against Mycobacterium tuberculosis MDR-TB incubated for 12 to 28 days by agar dilution method; assay type: functional
Summary of the method: (§1)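 Conventional Lowenstein-Jensen agar dilution. Compound stock dilutions in DMSO (200 to 1.56 µg/mL) were added to liquid L.J. medium, which was then sterilized by inspissation. Culture was harvested in 0.85% saline. Tubes were kept 24 h at 37 °C, streaked with 5 x 10⁴ bacilli per tube, and incubated at 37 °C. Growth was read at days 12, 22 and 28 against drug-free controls. MIC was the lowest concentration giving no colonies or fewer than 20 (≥99% inhibition), converted from µg/mL to µM.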

[2] = test system: Mycobacterium tuberculosis; test: Antimycobacterial activity against Mycobacterium tuberculosis H37Rv incubated for 12 to 28 days by agar dilution method; assay type: functional; summary of the method: as §1
Vero = test: Cytotoxicity against African green monkey Vero cells assessed as reduction in cell viability incubated for 72 hrs by MTT assay; assay type: cell-based; conditions: Chlorocebus sabaeus
Summary of the method: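 Vero cells were grown in DMEM with 2 mM Na₂CO₃ and 10% FBS at 37 °C under 5% CO₂ until confluent, then diluted in PBS. Compounds came from DMSO stocks diluted in medium, with 1% DMSO final. Exposure was 72 h at 37 °C. Monolayers were washed with warm HBSS, then MTS-PMS was added for 3 h and absorbance read at 490 nm.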

[3] = test system: Mycobacterium tuberculosis; test: Antimycobacterial activity against Mycobacterium tuberculosis H37Rv ATCC 27294 by microplate alamar blue assay; assay type: functional

Row | Structure (SMILES) | MIC90 [1] [µM] | MIC90 [2] [µM] | IC50 (Vero) [µM] | MIC90 [3] [µg/mL]
1 | CCC(=O)Nc1nnc(-c2ccc([N+](=O)[O-])cc2)s1 | > 200 | 89 (≈ 24.8 µg/mL) | – | –
2 | O=C(CCl)Nc1nnc(-c2ccc([N+](=O)[O-])cc2)s1 | > 200 | 168 (≈ 50.2 µg/mL) | – | –
3 | O=C(Nc1nnc(-c2cccc([N+](=O)[O-])c2)s1)c1ccc([N+](=O)[O-])cc1 | 134 (≈ 49.8 µg/mL) | 33 (≈ 12.3 µg/mL) | 268 | –
4 | CCCC(=O)Nc1nnc(-c2ccncc2)s1 | > 200 | 201 (≈ 49.9 µg/mL) | – | –
5 | O=C(Nc1nnc(-c2ccc([N+](=O)[O-])cc2)s1)c1ccccc1 | 306 (≈ 99.9 µg/mL) | 38 (≈ 12.4 µg/mL) | – | –
6 | O=C(Nc1nnc(-c2ccc([N+](=O)[O-])cc2)s1)c1ccco1 | 9.87 (≈ 3.12 µg/mL) | 9.87 (≈ 3.12 µg/mL) | 306 | –
7 | CC(C)(C)C(=O)Nc1nnc(-c2ccc([N+](=O)[O-])cc2)s1 | > 200 | 204 (≈ 62.5 µg/mL) | – | –
8 | CCCCC(=O)Nc1nnc(-c2ccc([N+](=O)[O-])cc2)s1 | 163 (≈ 49.9 µg/mL) | 40 (≈ 12.3 µg/mL) | 278 | –
9 | CCCC(=O)Nc1nnc(-c2cccc([N+](=O)[O-])c2)s1 | > 200 | 42 (≈ 12.3 µg/mL) | – | –
10 | O=C(Nc1nnc(-c2ccncc2)s1)C(Cl)(Cl)Cl | > 200 | > 200 | – | –
11 | O=C(CCl)Nc1nnc(-c2cccc([N+](=O)[O-])c2)s1 | > 200 | 21 (≈ 6.27 µg/mL) | – | –
12 | O=C(Nc1nnc(-c2ccncc2)s1)c1cccs1 | > 200 | 21 (≈ 6.06 µg/mL) | – | –
13 | O=C(Cl)CCCCC(=O)Nc1nnc(-c2ccncc2)s1 | > 200 | 192 (≈ 62.4 µg/mL) | – | –
14 | CC(Cl)CC(=O)Nc1nnc(-c2ccncc2)s1 (stereo not drawn) | > 200 | > 200 | – | –
15 | O=C(CCCCl)Nc1nnc(-c2ccc([N+](=O)[O-])cc2)s1 | > 200 | 153 (≈ 50 µg/mL) | – | –
16 | O=C(Nc1nnc(-c2ccc([N+](=O)[O-])cc2)s1)c1ccc([N+](=O)[O-])cc1 | 67 (≈ 24.9 µg/mL) | 16.8 (≈ 6.25 µg/mL) | 290 | –
17 | CCCCC(=O)Nc1nnc(-c2cccc([N+](=O)[O-])c2)s1 | 163 (≈ 49.9 µg/mL) | 40 (≈ 12.3 µg/mL) | 289 | –
18 | O=C(CCl)Nc1nnc(-c2ccncc2)s1 | > 200 | 196 (≈ 49.9 µg/mL) | – | –
19 | O=C(CSc1nnc(-c2ccc([N+](=O)[O-])o2)s1)Oc1ccccc1 | – | – | – | 0.78 (≈ 2.15 µM)
20 | O=C(CCCCl)Nc1nnc(-c2cccc([N+](=O)[O-])c2)s1 | > 200 | 153 (≈ 50 µg/mL) | – | –
21 | CC(Cl)CC(=O)Nc1nnc(-c2cccc([N+](=O)[O-])c2)s1 (stereo not drawn) | > 200 | > 200 | – | –
22 | O=C(Nc1nnc(-c2ccc([N+](=O)[O-])cc2)s1)c1cccs1 | > 200 | > 200 | – | –

Row | Structure (SMILES) | MIC90 [1] [µM] | MIC90 [2] [µM] | IC50 (Vero) [µM] | MIC90 [3] [µg/mL]
23 | Cc1ccc(C(=O)Nc2nnc(-c3ccc([N+](=O)[O-])cc3)s2)cc1 | 147 (≈ 50 µg/mL) | 18.4 (≈ 6.26 µg/mL) | 310 | –
24 | O=[N+]([O-])c1ccc(CSc2nnc(-c3ccc([N+](=O)[O-])o3)s2)cc1 | – | – | – | 3.13 (≈ 8.59 µM)
25 | O=C(Nc1nnc(-c2cccc([N+](=O)[O-])c2)s1)c1cccs1 | > 200 | 301 (≈ 100 µg/mL) | – | –
26 | O=C(Cl)CCCCC(=O)Nc1nnc(-c2ccc([N+](=O)[O-])cc2)s1 | 271 (≈ 99.9 µg/mL) | 135 (≈ 49.8 µg/mL) | – | –
27 | CCCC(=O)Nc1nnc(-c2ccc([N+](=O)[O-])cc2)s1 | 171 (≈ 50 µg/mL) | 42 (≈ 12.3 µg/mL) | 301 | –
28 | COc1ccc(C(=O)Nc2nnc(-c3ccc([N+](=O)[O-])cc3)s2)cc1 | 140 (≈ 49.9 µg/mL) | 35 (≈ 12.5 µg/mL) | 278 | –
29 | COc1ccc(C(=O)Nc2nnc(-c3cccc([N+](=O)[O-])c3)s2)cc1 | 280 (≈ 99.8 µg/mL) | 35 (≈ 12.5 µg/mL) | – | –
30 | CC(C)(C)C(=O)Nc1nnc(-c2cccc([N+](=O)[O-])c2)s1 | > 200 | 204 (≈ 62.5 µg/mL) | – | –
31 | CCC(=O)Nc1nnc(-c2cccc([N+](=O)[O-])c2)s1 | > 200 | 89 (≈ 24.8 µg/mL) | – | –
32 | O=C(Nc1nnc(-c2ccc([N+](=O)[O-])cc2)s1)C(Cl)(Cl)Cl | > 200 | 273 (≈ 100 µg/mL) | – | –
33 | O=C(Cl)CCCCC(=O)Nc1nnc(-c2cccc([N+](=O)[O-])c2)s1 | > 200 | 135 (≈ 49.8 µg/mL) | – | –
34 | C/C=C/C(CCC)N(C(=O)c1ccccc1)c1nnc(-c2ccc([N+](=O)[O-])cc2)s1 (stereo not drawn) | > 200 | 117 (≈ 49.4 µg/mL) | – | –
35 | O=C(Nc1nnc(-c2cccc([N+](=O)[O-])c2)s1)c1ccccc1 | > 200 | 38 (≈ 12.4 µg/mL) | – | –
36 | O=C(Nc1nnc(-c2cccc([N+](=O)[O-])c2)s1)c1ccco1 | 39 (≈ 12.3 µg/mL) | 19 (≈ 6.01 µg/mL) | 312 | –
37 | CC(C)(C)C(=O)Nc1nnc(-c2ccncc2)s1 | > 200 | 238 (≈ 62.4 µg/mL) | – | –
38 | O=C(CCCCl)Nc1nnc(-c2ccncc2)s1 | > 200 | 221 (≈ 62.5 µg/mL) | – | –
39 | O=C(Nc1nnc(-c2ccncc2)s1)c1ccc([N+](=O)[O-])cc1 | 76 (≈ 24.9 µg/mL) | 9.93 (≈ 3.25 µg/mL) | 369 | –
40 | CCCCC(=O)Nc1nnc(-c2ccncc2)s1 | 381 (≈ 100 µg/mL) | 95 (≈ 24.9 µg/mL) | – | –
41 | NNC(=O)c1ccncc1 [ISONIAZID] | > 200 | 3.64 (≈ 0.499 µg/mL) | – | –
42 | CO[C@H]1/C=C/O[C@@]2(C)Oc3c(C)c(O)c4c(O)c(c(/C=N/N5CCN(C)CC5)c(O)c4c3C2=O)NC(=O)/C(C)=C\C=C\[C@H](C)[C@H](O)[C@@H](C)[C@@H](O)[C@@H](C)[C@H](OC(C)=O)[C@@H]1C [RIFAMPIN] | 128 (≈ 105 µg/mL) | 0.152 (≈ 0.125 µg/mL) | – | –
43 | CN[C@@H]1C[C@H]2O[C@@](C)([C@@H]1OC)n1c3ccccc3c3c4c(c5c6ccccc6n2c5c31)C(=O)NC4 [STAUROSPORINE] | – | – | 0.028 | –
